Measurements: ChEMBL document CHEMBL1124006, “Synthesis and cognition activating properties of some mono- and bicyclic lactam derivatives” (1988)
Where “and” joins values, the source holds several entries; their conditions need not be identical. Equal entries are not always repeated.

Legend:
[1] = test system: Mus musculus; assay: Spontaneous motor activity in open field at the dose of 500 mg/kg on mice; type: functional
How it was run: (§1)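 Open-field activity in male and female Swiss mice (22 ± 2 g, 10 per dose), compound given ip in 1% Tween 80 with vehicle-only controls. Tested 15 min after injection: total movements per animal in 5 min, mean ± SD; t test vs vehicle.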

[2] = test system: Mus musculus; assay: Motor coordination in rotarod test performed (total number of falls in 3 min) at the dose of 1000 mg/kg lactam derivatives on mice; type: functional
How it was run: (§2)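 Rota-rod motor coordination in Swiss mice (10 per dose, sexes mixed, 22 ± 2 g), dosed ip in 1% Tween 80 against vehicle controls. Falls counted per animal, mean ± SD; t test vs vehicle. The table footer gives 3 min and the method gives a 100 s observation period.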

[3] = test system: Mus musculus; assay: Maximal Electroshock seizure (% of animals without seizures) at the dose of 500 mg/kg lactam derivatives on mice; type: functional
How it was run: (§3)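 Swiss mice (5 male, 5 female per dose, 22 ± 2 g) dosed ip in 1% Tween 80, with vehicle controls. Maximal electroshock set to kill 50% of controls: 60 mA, 0.4 s shock, 0.6 ms pulse width. Read-out: percent of animals without seizures.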

[4] = test system: Mus musculus; assay: Maximal Electroshock seizure (% of animals without seizures) at the dose of 1000 mg/kg lactam derivatives on mice; type: functional
How it was run: (§4)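 Swiss mice of both sexes, 10 per dose, ip in 1% Tween 80. Maximal electroshock set to kill 50% of controls (60 mA, 0.4 s, 0.6 ms pulse width). Mice without seizures counted as protected; percent protected.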

[5] = test system: Mus musculus; assay: Motor coordination in rotarod test performed (total number of falls in 3 min) at the dose of 500 mg/kg lactam derivatives on mice; type: functional; how it was run: as §2
[6] = test system: Mus musculus; assay: Exploratory activity in hole board at the dose of 500 mg/kg lactum derivatives on mice; type: functional
How it was run: (§5)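 Swiss inbred mice (male and female, 22 ± 2 g), 10 per dose (5 of each sex), given ip in 1% Tween 80; controls got vehicle only. Boissier–Simon hole board with infrared detection: total holes explored per animal in 5 min, mean ± SD. t test vs vehicle.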

[7] = test system: Mus musculus; assay: Exploratory activity in hole board at the dose of 1000 mg/kg lactam derivatives on mice; type: functional
How it was run: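 Swiss mice of both sexes, 22 ± 2 g, 10 per dose, ip in 1% Tween 80. Hole board (Boissier and Simon); holes explored in 5 min counted by infrared device; mean ± SD.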

[8] = test system: Mus musculus; assay: Traction test (times in seconds on the horizontal wire with forelegs) performed at the dose of 500 mg/kg lactam derivatives on mice; type: functional
How it was run: (§6)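 Boissier–Simon traction test in Swiss mice (5 male plus 5 female per dose, 22 ± 2 g), dosed ip in 1% Tween 80, with vehicle controls. Read-out: time in seconds each mouse stays hanging by its forelegs on a horizontal wire, mean ± SD; t test vs vehicle.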

[9] = test system: Mus musculus; assay: Spontaneous motor activity in open field at the dose of 1000 mg/kg on mice; type: functional
How it was run: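 Swiss mice, male and female, 22 ± 2 g, 10 per dose (5 each sex). Dosed ip in 1% Tween 80, doses up to 1000 mg/kg. Open field 15 min after injection; total movements in 5 min; mean ± SD, t test.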

[10] = test system: Mus musculus; assay: Traction test (times in seconds on the horizontal wire with forelegs) performed at the dose of 1000 mg/kg lactam derivatives on mice; type: functional; how it was run: as §6
[11] = test system: Rattus norvegicus; assay: Effect of lactam derivative on retention in one-trial passive avoidance test in rats tested at equimolar doses to 100 mg/kg ip of piracetam; type: functional, organism-based; set-up: dose 100 mg/kg; conditions: at 100 mg/kg
How it was run: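 Male Sprague-Dawley rats, 250-300 g, 8 per group, dosed ip twice for 2 days, equimolar to 100 mg/kg piracetam. Trained to avoid dark compartment, 720 μA footshock for 15 s; retested 24 h later with grid off. Rats avoiding dark side 0.2-3 min counted as remembering; percent retention.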

[12] = test system: Rattus norvegicus; assay: Retention time was measured at equimolar doses to 100 mg/kg ip of piracetam; type: functional, organism-based; set-up: dose 100 mg/kg
How it was run: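 Male Sprague-Dawley rats, 8 per group, ip twice for 2 days, equimolar to 100 mg/kg piracetam. Footshock 720 μA, 15 s; retest 24 h later. For remembering rats, retention time T = T' − T0, light-compartment time at retest minus time at acquisition; mean ± SD, t test.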

[13] = test system: Mus musculus; assay: Motor coordination in rotarod test performed (total number of falls in 3 min) at the dose of 500 mg/kg on mice; type: functional; how it was run: as §2
[14] = test system: Mus musculus; assay: Spontaneous motor activity in open field at the dose of 1000 mg/kg on mice (statistical significance test); type: functional; how it was run: as §1
[15] = test system: Mus musculus; assay: Maximal Electroshock seizure (% of animals without seizures) at the dose of 500 mg/kg on mice; type: functional; how it was run: as §3
[16] = test system: Mus musculus; assay: Traction test (times in seconds on the horizontal wire with forelegs) performed at the dose of 1000 mg/kg on mice (statistical significance test); type: functional; how it was run: as §6
[17] = test system: Mus musculus; assay: Motor coordination in rotarod test performed (total number of falls in 3 min) at the dose of 1000 mg/kg on mice (statistical significance test); type: functional; how it was run: as §2
[18] = test system: Mus musculus; assay: Maximal Electroshock seizure (% of animals without seizures) at the dose of 1000 mg/kg on mice; type: functional; how it was run: as §4
[19] = test system: Mus musculus; assay: Exploratory activity in hole board at the dose of 1000 mg/kg on mice (statistical significance test); type: functional; how it was run: as §5
[20] = test system: Mus musculus; assay: Traction test (times in seconds on the horizontal wire with forelegs) performed at the dose of 500 mg/kg on mice (statistical significance test); type: functional; how it was run: as §6
[21] = test system: Rattus norvegicus; assay: Effect of tested at dose of 100 mg/kg in the water- maze test (day 2); type: functional
How it was run: (§7)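 Male Sprague-Dawley rats, 250-300 g, 10 per group; day 1 selects rats unable to leave the water maze within 5 min. Drug dosed ip twice daily on days 2-4, equimolar to 100 mg/kg piracetam. On day 5, two doses 30 min apart, then transtemporal ECS (60 mA/0.2 s). Mazes run 15, 60, 240 min after shock. Errors (reversals plus wrong entrances) and exit time recorded; mean ± SD, t test.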

[22] = test system: Rattus norvegicus; assay: Effect of lactam derivatives tested at dose of 100 mg/kg in the water- maze test (day 2); type: functional; how it was run: as §7
[23] = test system: Mus musculus; assay: Traction test (times in seconds on the horizontal wire with forelegs) performed at the dose of 1000 mg/kg on mice; type: functional
How it was run: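 Swiss mice of both sexes, 10 per dose, ip in 1% Tween 80. Boissier and Simon traction test; time spent hanging by forelegs on a horizontal wire, in seconds; mean ± SD.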

[24] = test system: Rattus norvegicus; assay: Effect of tested at dose of 100 mg/kg in the water- maze test after 60 minutes (day 4); type: functional; how it was run: as §7
[25] = test system: Rattus norvegicus; assay: Effect of tested at dose of 100 mg/kg in the water- maze test (day 3); type: functional; how it was run: as §7
[26] = test system: Rattus norvegicus; assay: Effect of tested at dose of 100 mg/kg in the water- maze test (day 1); type: functional; how it was run: as §7
[27] = test system: Rattus norvegicus; assay: Effect of tested at dose of 100 mg/kg in the water- maze test after 15 minutes (day 4); type: functional; how it was run: as §7
[28] = test system: Mus musculus; assay: Motor coordination in rotarod test performed (total number of falls in 3 min) at the dose of 1000 mg/kg on mice; type: functional
[29] = test system: Rattus norvegicus; assay: Effect of lactam derivatives tested at dose of 100 mg/kg in the water- maze test (day 1); type: functional; how it was run: as §7
[30] = test system: Rattus norvegicus; assay: Effect of tested at dose of 100 mg/kg in the water- maze test after 30 minutes (day 4); type: functional
[31] = test system: Rattus norvegicus; assay: Effect of tested at dose ofv 100 mg/kg in the water- maze test (day 2); type: functional; how it was run: as §7

SMILES: CCOC(=O)C1CNC(=O)CC1C(=O)OCC (stereo in doubt; 4) [listing 1 of 2 here]
- Activity [1]: 3410.5
- Activity [2]: 3.3
- Activity [3]: 0%
- Activity [4]: 0%
- Activity [5]: 1
- Activity [6]: 20.4
- Activity [7]: 20
- Activity [8]: 75.8
- Activity [9]: 2522
- Activity [10]: 112.8

SMILES: CCOC(=O)C1CNC(=O)CC1C(=O)OCC (stereo in doubt; 4) [listing 2 of 2 here]
- Retention [11]: 100%
- Retention time [12]: 44.2 s

SMILES: CCOC(=O)C1CNC(=O)CC1C(=O)OCC (stereo in doubt; 5) [listing 1 of 2 here]
- Activity [1]: 3025.2
- Activity [13]: 0.8
- Activity [14]: 782
- Activity [15]: 0%
- Activity [16]: <7
- Activity [17]: 16.4
- Activity [18]: 40%
- Activity [19]: 8.9%
- Activity [20]: 65.1

SMILES: CCOC(=O)C1CNC(=O)CC1C(=O)OCC (stereo in doubt; 5) [listing 2 of 2 here]
- Retention [11]: 100%
- Retention time [12]: 47.2 s

SMILES: NC(=O)CN1CCCC1=O [PIRACETAM]
- Speed of performance [21]: 291.5
- No. of errors [22]: 7.2 and 8.1
- Activity [23]: 79.9
- Retention [11]: 100%
- No. of errors [24]: 3.6
- Speed of performance [24]: 197.6
- No. of errors [25]: 3.5 and 5
- Speed of performance [25]: 249 and 250.1
- No. of errors [26]: 7.6 and 9.1
- No. of errors [27]: 3.2
- Speed of performance [27]: 251
- Activity [28]: 1.7
- Activity [7]: 19.6
- Activity [18]: 0%
- Activity [9]: 3764.3
- Speed of performance [29]: 272.2 and 265
- No. of errors [30]: 2.1
- Speed of performance [30]: 235.7
- Speed of performance [31]: 282.7
- Retention time [12]: 43.2 s
